Bounds are passed on as bounds.

Data set [1] addresses T1, Intercellular adhesion molecule (ICAM-1), Integrin alpha-L/beta-2 (Homo sapiens, UniProt P05107+P20701). In words: Dissociation constant for human Lymphocyte function associated antigen 1 in LFA-1/ICAM-1 binding assay. The format is protein-complex assay.
The nature of data set [2]: Maximum plasma concentration present after 4 hours of administration of compound at 30 mg/kg. The format is ADME, organism-based, Homo sapiens. Set-up: dose 30 mg/kg. The note with it: read-out: Concentration.
The nature of data set [3]: Maximum plasma concentration present after 4 hours of administration of compound of concentration 100 mg/kg. In kind it is ADME, organism-based, Homo sapiens. Set-up: dose 100 mg/kg. The note with it: read-out: Concentration. An outline of the steps:
(§1)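 Mice in the SEB-induced IL-2 production experiment were dosed orally at 30 or 100 mg/kg. Plasma drug concentration was measured 4 h after dosing and reported in ng/mL.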

Data set [4] is described as follows: Concentration required for inhibition of aggregation of JY cell line. The format is functional, cell-based. The conditions noted are these: Homo sapiens.
The species named for a further data set is Mus musculus. The data set can be described thus: tissue or blood. In kind it is functional, organism-based.
Data set [5] deals with T1, Intercellular adhesion molecule (ICAM-1), Integrin alpha-L/beta-2. The data set can be described thus: Dissociation constant against human Lymphocyte function associated antigen1 in LFA-1/ICAM-1 binding assay. The format is protein-complex assay.
A short description of data set [6]: Concentration of compound required for 50% inhibition of aggregation of JY cell lines. In kind it is functional, cell-based. The note with it: Homo sapiens.
The subject of data set [7] is Cell line. The data set can be described thus: cells. In kind it is functional, cell-based. The conditions noted are these: Homo sapiens, Blood.
Data set [8] deals with Cell line. In words: Concentration required for irreversible binding to human liver microsomes. In kind it is functional. For orientation: Liver microsomes are a subcellular fraction often used to study metabolism.
Data set [9] is described as follows: Maximum plasma concentration present after 4 hours of administration of compound of at 30 mg/kg. In kind it is ADME, organism-based, Homo sapiens. Details: dose 30 mg/kg. The note with it: read-out: Concentration.
A short description of data set [10]: Maximum plasma concentration present after 4 hours of administration of compound of at 100 mg/kg. The format is ADME, organism-based, Homo sapiens. Set-up: dose 100 mg/kg. The conditions noted are these: read-out: Concentration. An outline of the steps:
as §1

Data set [11] deals with T1, Intercellular adhesion molecule (ICAM-1), Integrin alpha-L/beta-2. The data set can be described thus: Dissociation constant for human Lymphocyte function associated antigen1 in LFA-1/ICAM-1 binding assay.
Data set [12] is described as follows: Concentration required to inhibit aggregation of JY cells. The format is functional, cell-based. The note with it: Homo sapiens.
In data set [13] the target is T1, Intercellular adhesion molecule (ICAM-1), Integrin alpha-L/beta-2. The data set can be described thus: Dissociation constant for human Lymphocyte function-associated antigen-1 in LFA-1/ICAM-1 binding assay. The format is protein-complex assay.

T1 sequence (P20701 whole entry): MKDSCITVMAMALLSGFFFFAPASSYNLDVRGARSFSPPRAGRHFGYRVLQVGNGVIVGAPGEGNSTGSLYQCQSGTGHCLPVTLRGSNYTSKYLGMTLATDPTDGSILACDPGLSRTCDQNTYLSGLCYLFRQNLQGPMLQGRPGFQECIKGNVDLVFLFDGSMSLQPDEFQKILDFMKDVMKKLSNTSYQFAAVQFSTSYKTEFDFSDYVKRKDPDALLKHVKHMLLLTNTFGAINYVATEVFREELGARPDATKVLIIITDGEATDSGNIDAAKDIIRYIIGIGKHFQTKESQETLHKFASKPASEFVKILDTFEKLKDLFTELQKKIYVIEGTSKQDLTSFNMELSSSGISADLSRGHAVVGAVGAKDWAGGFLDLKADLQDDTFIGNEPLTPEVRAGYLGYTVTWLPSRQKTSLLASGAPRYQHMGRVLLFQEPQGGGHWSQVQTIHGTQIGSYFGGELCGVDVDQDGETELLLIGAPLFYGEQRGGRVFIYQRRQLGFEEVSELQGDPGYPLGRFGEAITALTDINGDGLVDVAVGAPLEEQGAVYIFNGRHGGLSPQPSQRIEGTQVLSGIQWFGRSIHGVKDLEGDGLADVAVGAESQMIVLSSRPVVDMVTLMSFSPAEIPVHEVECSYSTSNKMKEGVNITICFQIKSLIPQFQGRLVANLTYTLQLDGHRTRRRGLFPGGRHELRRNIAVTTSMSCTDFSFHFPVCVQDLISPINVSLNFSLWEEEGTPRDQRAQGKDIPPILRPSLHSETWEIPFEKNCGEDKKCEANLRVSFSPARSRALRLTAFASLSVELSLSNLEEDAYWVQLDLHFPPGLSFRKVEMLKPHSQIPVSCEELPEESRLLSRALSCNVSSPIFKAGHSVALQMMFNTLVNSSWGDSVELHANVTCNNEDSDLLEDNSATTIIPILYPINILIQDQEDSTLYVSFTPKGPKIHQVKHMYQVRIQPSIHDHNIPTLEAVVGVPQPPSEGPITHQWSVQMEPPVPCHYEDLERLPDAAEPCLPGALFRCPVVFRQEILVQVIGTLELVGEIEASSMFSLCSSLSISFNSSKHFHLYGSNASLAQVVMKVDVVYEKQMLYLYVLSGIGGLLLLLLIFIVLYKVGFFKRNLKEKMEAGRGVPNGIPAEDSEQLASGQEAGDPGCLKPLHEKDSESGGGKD
T1 sequence (P05362 whole entry, further chain): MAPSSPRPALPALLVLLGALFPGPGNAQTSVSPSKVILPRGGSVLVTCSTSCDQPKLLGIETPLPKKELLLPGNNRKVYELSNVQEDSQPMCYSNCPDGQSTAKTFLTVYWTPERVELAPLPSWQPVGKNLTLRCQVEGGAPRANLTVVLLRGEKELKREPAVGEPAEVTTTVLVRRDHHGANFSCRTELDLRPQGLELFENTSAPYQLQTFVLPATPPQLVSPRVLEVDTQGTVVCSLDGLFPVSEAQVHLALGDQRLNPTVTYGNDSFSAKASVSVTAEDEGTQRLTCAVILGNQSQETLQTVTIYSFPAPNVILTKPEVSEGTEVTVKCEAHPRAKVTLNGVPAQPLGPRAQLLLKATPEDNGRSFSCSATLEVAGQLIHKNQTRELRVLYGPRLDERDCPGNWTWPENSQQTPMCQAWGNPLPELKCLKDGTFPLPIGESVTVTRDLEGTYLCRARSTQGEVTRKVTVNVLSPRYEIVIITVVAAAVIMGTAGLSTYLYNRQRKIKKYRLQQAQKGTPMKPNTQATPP
T1 sequence (P05107 whole entry): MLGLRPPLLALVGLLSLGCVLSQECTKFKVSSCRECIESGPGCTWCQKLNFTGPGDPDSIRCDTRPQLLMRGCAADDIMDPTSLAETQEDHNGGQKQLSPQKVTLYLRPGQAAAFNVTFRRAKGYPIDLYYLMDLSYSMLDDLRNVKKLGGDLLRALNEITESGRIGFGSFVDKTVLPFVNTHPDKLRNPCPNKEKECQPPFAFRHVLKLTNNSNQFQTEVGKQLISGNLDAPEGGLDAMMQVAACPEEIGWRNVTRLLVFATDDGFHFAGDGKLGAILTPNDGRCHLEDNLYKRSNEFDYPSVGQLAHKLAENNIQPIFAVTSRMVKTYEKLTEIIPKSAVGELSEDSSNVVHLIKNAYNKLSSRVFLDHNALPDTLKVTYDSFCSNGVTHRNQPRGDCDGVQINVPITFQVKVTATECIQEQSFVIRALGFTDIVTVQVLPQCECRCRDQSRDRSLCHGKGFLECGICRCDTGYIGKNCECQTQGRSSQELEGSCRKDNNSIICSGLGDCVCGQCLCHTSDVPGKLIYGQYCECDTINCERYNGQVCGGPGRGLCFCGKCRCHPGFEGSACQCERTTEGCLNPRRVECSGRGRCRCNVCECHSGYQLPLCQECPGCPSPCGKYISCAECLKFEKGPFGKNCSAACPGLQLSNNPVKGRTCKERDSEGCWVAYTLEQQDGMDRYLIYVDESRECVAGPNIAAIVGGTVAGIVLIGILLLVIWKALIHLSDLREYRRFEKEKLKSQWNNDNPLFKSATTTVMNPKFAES

As for `COCCCS(=O)(=O)c1cnc2n1[C@](C)(Cc1ccc(Br)cc1)C(=O)N2c1cc(Cl)cc(Cl)c1`, the dissociation constant Kd (as a rule, the free concentration of one partner at which half of the binding sites on the other are occupied at equilibrium, for simple one-to-one binding) in data set [1] amounted to 20 nM.

For `C[C@@]1(Cc2ccc(Br)cc2)C(=O)N(c2cc(Cl)cc(Cl)c2)c2ncc(S(C)(=O)=O)n21`, the Cmax worked out at 2800 ng/mL in data set [2] and 14400 ng/mL in [3]. Inhibition in [4] was half-maximal at 260 nM (IC50). Moreover, the Kd in data set [1] worked out at 50 nM.

For the molecule `C[C@@]1(Cc2ccc(Br)cc2)C(=O)N(c2cc(Cl)cc(Cl)c2)c2ncc(S(=O)(=O)CCCN)n21`, the Kd in [1] came out at 170 nM.

For the molecule `C[C@@]1(Cc2ccc(Br)cc2)C(=O)N(c2cc(Cl)cc(Cl)c2)c2ncc(S(=O)(=O)N3CCCCC3)n21`, the affinity in [1], expressed as Kd, was 50 nM.

Regarding `C[C@@]1(Cc2ccc(Br)cc2)C(=O)N(c2cc(Cl)cc(Cl)c2)c2ncc(S(=O)(=O)N3CCC(=O)CC3)n21`, the 50% inhibitory concentration (IC50) (usually the point on the concentration scale where inhibition reaches its midpoint) in the data set listed under Mus musculus was 5500 nM; in [6] it was 250 nM; with Cell line [7], 5500 nM. Besides, the values for the Kd in [5] and in data set [1] were 300 nM and 10 nM, respectively.

`CC1(Cc2ccc(Br)cc2)C(=O)N(c2cc(Cl)cc(Cl)c2)c2nc(C#N)cn21` (centres undefined) yielded a Kd in data set [1] of 280 nM.

With `CC1(Cc2ccc(Br)cc2)C(=O)N(c2cc(Cl)cc(Cl)c2)c2nccn21` (racemic), in data set [1], the Kd came to 380 nM.

In the case of `C[C@@]1(Cc2ccc(Br)cc2)C(=O)N(c2cc(Cl)cc(Cl)c2)c2nccn21`, the Activity in the data set with Cell line [8] is given as 114 pM/min/ml. Also, the values for the Cmax in data set [9] and in data set [10] were 25 ng/mL and 155 ng/mL, respectively. In [4], this molecule displayed a half-maximal inhibitory concentration (IC50) of 1200 nM. The Kd in data set [1] came to 10 nM.

`CC1(Cc2ccc(Br)cc2)C(=O)N(c2cc(Cl)cc(Cl)c2)c2nc(S(C)(=O)=O)cn21` (centres undefined) displayed a dissociation constant Kd in data set [1] of 920 nM.

In the case of `CC1(Cc2ccc(Br)cc2)C(=O)N(c2cc(Cl)cc(Cl)c2)c2nc(I)cn21` (centres undefined), in [1], the Kd was more than 20000 nM.

For the molecule `C[C@@]1(Cc2ccc(Br)cc2)C(=O)N(c2cc(Cl)cc(Cl)c2)c2ncc(S(=O)(=O)N3CCOCC3)n21`, in data set [1], binding was put at a Kd of 20 nM.

Regarding `CC(=O)OCCCCS(=O)(=O)c1cnc2n1[C@](C)(Cc1ccc(Br)cc1)C(=O)N2c1cc(Cl)cc(Cl)c1`, the Kd in [1] amounted to 30 nM.

With `CC1(Cc2ccc(Br)cc2)C(=O)N(c2cc(Cl)cc(Cl)c2)c2ncc(I)n21` (centres undefined), in data set [1], the Kd amounted to 410 nM.

Regarding `C[C@]1(Cc2ccc(Br)cc2)C(=O)N(c2cc(Cl)cc(Cl)c2)c2nccn21`, the Kd in [1] was more than 7000 nM.

With `CC1(Cc2ccc(Br)cc2)C(=O)N(c2cc(Cl)cc(Cl)c2)c2nc(Br)cn21` (centres undefined), binding in data set [1] was characterised by a dissociation constant (Kd) of 630 nM.

On to `C[C@@]1(Cc2ccc(Br)cc2)C(=O)N(c2cc(Cl)cc(Cl)c2)c2ncc(S(=O)(=O)CCCO)n21`, for which the dissociation constant Kd in data set [11] came out at 10 nM; in [5], 100 nM; in [1], 10 nM. For the same molecule, the results for the half-inhibitory concentration (IC50) (in [6]; in the data set on Cell line [7]) were 90 nM and 10400 nM, respectively.

`CN1C(=O)N(c2cc(Cl)cc(Cl)c2)C(=O)[C@@]1(C)Cc1ccc(Br)cc1` registered an Activity in the data set on Cell line [8] of 141 pM/min/mg. The molecule also came in with a 50% inhibitory concentration (IC50) in data set [12] of 240 nM.

Take `C[C@@]1(Cc2ccc(Br)cc2)C(=O)N(c2cc(Cl)cc(Cl)c2)c2ncc(S(=O)(=O)N3CCC(O)CC3)n21`: the figures for the concentration for half-maximal inhibition (IC50) (in the data set filed under Mus musculus; in data set [6]; in the data set with Cell line [7]) were 4600 nM, 30 nM and 4600 nM, respectively. For the same molecule, the Kd in data set [5] came out at 40 nM; in [13], 9 nM; in data set [1], 8 nM.

For the molecule `C[C@@]1(Cc2ccc(Br)cc2)C(=O)N(c2cc(Cl)cc(Cl)c2)c2ncc(S(=O)(=O)N3CCNCC3)n21`, the half-maximal inhibitory concentration (IC50) in the data set listed under Mus musculus worked out at 27800 nM; in [6], 380 nM; in the data set with Cell line [7] it was 27800 nM. The dissociation constant (Kd) in data set [5] amounted to 400 nM; in [1], 50 nM.

In data set [1], `CC1(Cc2ccc(Br)cc2)C(=O)N(c2cc(Cl)cc(Cl)c2)c2nnnn21` (centres undefined) displayed a Kd of 110 nM.

`CNCCCS(=O)(=O)c1cnc2n1[C@](C)(Cc1ccc(Br)cc1)C(=O)N2c1cc(Cl)cc(Cl)c1` came in with a Kd in data set [1] of 150 nM.

Turning to `COc1cnc2n1C(C)(Cc1ccc(Br)cc1)C(=O)N2c1cc(Cl)cc(Cl)c1` (centres undefined), the Kd in [1] was 360 nM.

In data set [1], `CC1(Cc2ccc(Br)cc2)C(=O)N(c2cc(Cl)cc(Cl)c2)c2ncc(C#N)n21` (centres undefined) had a Kd of 190 nM.

In turn, `C[C@@]1(Cc2ccc(Br)cc2)C(=O)N(c2cc(Cl)cc(Cl)c2)c2ncc(S(=O)(=O)CCO)n21` displayed a Kd in data set [1] of 40 nM.

For `CC1(Cc2ccc(Br)cc2)C(=O)N(c2cc(Cl)cc(Cl)c2)c2ncc(S(C)(=O)=O)n21` (centres undefined), the equilibrium dissociation constant (Kd) in data set [1] was determined as 70 nM.

For the molecule `CC1(Cc2ccc(Br)cc2)C(=O)N(c2cc(Cl)cc(Cl)c2)c2nncn21` (centres undefined), in data set [1], the Kd is 40 nM.

On to `CC(=O)NCCCS(=O)(=O)c1cnc2n1[C@](C)(Cc1ccc(Br)cc1)C(=O)N2c1cc(Cl)cc(Cl)c1`, for which the 50% inhibitory concentration (IC50) in the data set filed under Mus musculus turned out to be 9500 nM; in data set [6] it was 350 nM; in the data set with Cell line [7] it was 9500 nM. For the same molecule, the Kd in data set [5] stood at 70 nM; in data set [1], 30 nM.

As for `C[C@@]1(Cc2ccc(Br)cc2)C(=O)N(c2cc(Cl)cc(Cl)c2)c2ncc(S(=O)(=O)N3CCCC(O)C3)n21` (some centres undefined), in data set [1], the dissociation constant Kd was 70 nM.

`Cc1cnc2n1C(C)(Cc1ccc(Br)cc1)C(=O)N2c1cc(Cl)cc(Cl)c1` (centres undefined): in data set [1], the affinity, expressed as Kd, was 340 nM.

Take `C[C@@]1(Cc2ccc(Br)cc2)C(=O)N(c2cc(Cl)cc(Cl)c2)c2ncc(S(=O)(=O)CCCCO)n21`: the dissociation constant Kd in [1] came to 10 nM.

For the molecule `CC1(Cc2ccc(Br)cc2)C(=O)N(c2cc(Cl)cc(Cl)c2)c2ncc(Br)n21` (centres undefined), in [1], binding was characterised by a dissociation constant (Kd) of 180 nM.

With `CC(=O)OCCCS(=O)(=O)c1cnc2n1[C@](C)(Cc1ccc(Br)cc1)C(=O)N2c1cc(Cl)cc(Cl)c1`, the equilibrium dissociation constant (Kd) in data set [5] amounted to 40 nM; in [1], 10 nM. For the same molecule, the IC50 in data set [6] is 370 nM; in the data set with Cell line [7] it was 7000 nM.

(Values after ChEMBL document CHEMBL1138790, “Second-generation lymphocyte function-associated antigen-1 inhibitors: 1H-imidazo[1,2-alpha]imidazol-2-one derivatives” (J Med Chem, 2004).)
